# Measured values published in ChEMBL document CHEMBL1134307, “trans-4-[4-(Methoxyphenyl)cyclohexyl]-1-arylpiperazines: a new class of potent and selective 5-HT(1A) receptor ligands as conformationally constrained analogues of 4-[3-(5-methoxy-1,2,3,4-tetrahydronaphthalen-1-yl)propyl]-1-arylpiperazines” (J Med Chem, 2001).
# Columns and labels:
# [1] = target: T1, 5-hydroxytryptamine receptor 1A (Homo sapiens) (UniProt P08908); assay: Maximal stimulation was expressed as percentage of the maximal 5-HT response in the [35S]GTP-gamma-S, binding assay on 5-hydroxytryptamine 1A receptor; assay type: functional
# T1 sequence (whole entry): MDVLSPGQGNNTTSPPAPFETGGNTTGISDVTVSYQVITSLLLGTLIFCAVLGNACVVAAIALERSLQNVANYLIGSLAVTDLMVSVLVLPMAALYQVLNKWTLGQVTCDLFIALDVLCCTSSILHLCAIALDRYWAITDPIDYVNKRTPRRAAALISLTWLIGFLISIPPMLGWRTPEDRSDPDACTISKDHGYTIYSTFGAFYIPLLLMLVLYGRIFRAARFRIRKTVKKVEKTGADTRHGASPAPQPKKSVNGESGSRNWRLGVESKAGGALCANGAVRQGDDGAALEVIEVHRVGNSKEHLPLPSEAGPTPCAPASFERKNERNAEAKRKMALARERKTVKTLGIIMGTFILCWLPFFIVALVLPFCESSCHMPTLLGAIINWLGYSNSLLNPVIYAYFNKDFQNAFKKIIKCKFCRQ
# Method in brief: (§1)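 Membranes of HeLa cells expressing human 5-HT1A, in 20 mM HEPES, 3 mM MgCl2, 120 mM NaCl pH 7.4. Preincubated 20 min at 30 °C with 30 µM GDP and drug (0.1 nM–100 µM) or 5-HT as reference curve. [35S]GTPγS (200–250 pM) then added for 30 min at 30 °C. Nonspecific binding with 10 µM GTPγS. Curves fitted by ALLFIT to give Emax and pD2 (−log EC50).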
# [2] = target: T1, 5-hydroxytryptamine receptor 1A (Homo sapiens); assay: Potency (pD2) for the stimulation of [35S]GTP-gamma-S, binding on 5-hydroxytryptamine 1A receptor; assay type: functional; method in brief: as §1
# [3] = target: T2, 5-hydroxytryptamine receptor 1A (Rattus norvegicus, UniProt P19327); assay: Binding was determined on 5-hydroxytryptamine 1A receptor in rat hippocampal membranes; assay type: cell membranes, Hippocampus
# T2 sequence (P19327 whole entry): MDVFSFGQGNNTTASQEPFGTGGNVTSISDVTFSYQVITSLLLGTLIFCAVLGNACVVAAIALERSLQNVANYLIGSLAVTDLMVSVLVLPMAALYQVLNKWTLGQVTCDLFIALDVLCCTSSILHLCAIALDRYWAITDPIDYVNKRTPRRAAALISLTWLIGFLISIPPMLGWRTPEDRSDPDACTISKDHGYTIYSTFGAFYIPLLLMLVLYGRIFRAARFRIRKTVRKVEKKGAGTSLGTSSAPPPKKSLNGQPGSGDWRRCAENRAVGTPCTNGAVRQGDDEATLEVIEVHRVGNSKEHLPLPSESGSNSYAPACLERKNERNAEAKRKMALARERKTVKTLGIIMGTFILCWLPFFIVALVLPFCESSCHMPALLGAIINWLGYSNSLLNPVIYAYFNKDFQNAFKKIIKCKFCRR
# Method in brief: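 Hippocampus from male Wistar Hannover rats, homogenized in 50 mM Tris pH 7.6, washed, and preincubated 10 min at 37 °C. Ki given as mean ± SEM.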
# [4] = target: T3, Alpha-1A adrenergic receptor (Homo sapiens, UniProt P35348); assay: Binding affinity was determined on human cloned Alpha-1A adrenoceptor
# T3 sequence (P35348 whole entry): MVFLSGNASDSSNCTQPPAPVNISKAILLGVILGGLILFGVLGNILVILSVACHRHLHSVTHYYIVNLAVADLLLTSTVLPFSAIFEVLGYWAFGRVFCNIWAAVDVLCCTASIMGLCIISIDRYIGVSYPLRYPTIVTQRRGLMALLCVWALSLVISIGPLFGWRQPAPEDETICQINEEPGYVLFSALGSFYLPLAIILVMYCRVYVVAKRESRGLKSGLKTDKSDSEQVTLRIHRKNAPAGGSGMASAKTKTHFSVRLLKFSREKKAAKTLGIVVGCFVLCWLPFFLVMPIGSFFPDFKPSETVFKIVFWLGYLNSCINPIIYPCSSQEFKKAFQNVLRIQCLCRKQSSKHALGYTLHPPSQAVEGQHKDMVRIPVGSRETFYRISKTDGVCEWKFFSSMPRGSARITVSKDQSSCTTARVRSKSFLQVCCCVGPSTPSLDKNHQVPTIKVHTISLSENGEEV
# Method in brief: (§2)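 Membranes from CHO cells stably expressing each human α1-adrenoceptor subtype, incubated in 50 mM Tris pH 7.4 with 0.2 nM [3H]prazosin and competing drugs (1 pM–10 µM), 30 min at 25 °C. Nonspecific binding with 10 µM phentolamine. Stopped with ice-cold Tris and filtration through 0.2% PEI-pretreated filters.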
# [5] = target: T4, Alpha-1D adrenergic receptor (Homo sapiens, UniProt P25100); assay: Binding affinity towarda alpha-1D adrenergic receptor; method in brief: as §2
# T4 sequence (P25100 whole entry): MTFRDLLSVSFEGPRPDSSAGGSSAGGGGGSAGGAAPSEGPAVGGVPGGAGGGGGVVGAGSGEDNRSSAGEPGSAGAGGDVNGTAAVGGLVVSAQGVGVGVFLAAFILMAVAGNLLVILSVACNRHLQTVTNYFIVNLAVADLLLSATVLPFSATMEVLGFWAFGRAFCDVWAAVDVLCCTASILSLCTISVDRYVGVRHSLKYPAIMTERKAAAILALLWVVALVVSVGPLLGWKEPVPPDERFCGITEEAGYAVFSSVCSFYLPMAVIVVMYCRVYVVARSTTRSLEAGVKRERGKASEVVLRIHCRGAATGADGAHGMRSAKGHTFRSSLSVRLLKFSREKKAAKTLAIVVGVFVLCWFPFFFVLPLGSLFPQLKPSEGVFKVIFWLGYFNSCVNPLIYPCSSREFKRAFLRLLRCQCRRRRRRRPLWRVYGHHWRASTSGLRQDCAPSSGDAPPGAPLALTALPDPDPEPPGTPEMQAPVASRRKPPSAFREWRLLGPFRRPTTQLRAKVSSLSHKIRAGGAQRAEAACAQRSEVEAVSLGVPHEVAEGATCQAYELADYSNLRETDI
# D(2) dopamine receptor = D(2) dopamine receptor (Rattus norvegicus, UniProt P61169); assay: Binding affinity towards dopamine receptor D2 in rat striatal membranes; assay type: cell membranes, Striatum, Membrane
# Chain of D(2) dopamine receptor (P61169 whole entry): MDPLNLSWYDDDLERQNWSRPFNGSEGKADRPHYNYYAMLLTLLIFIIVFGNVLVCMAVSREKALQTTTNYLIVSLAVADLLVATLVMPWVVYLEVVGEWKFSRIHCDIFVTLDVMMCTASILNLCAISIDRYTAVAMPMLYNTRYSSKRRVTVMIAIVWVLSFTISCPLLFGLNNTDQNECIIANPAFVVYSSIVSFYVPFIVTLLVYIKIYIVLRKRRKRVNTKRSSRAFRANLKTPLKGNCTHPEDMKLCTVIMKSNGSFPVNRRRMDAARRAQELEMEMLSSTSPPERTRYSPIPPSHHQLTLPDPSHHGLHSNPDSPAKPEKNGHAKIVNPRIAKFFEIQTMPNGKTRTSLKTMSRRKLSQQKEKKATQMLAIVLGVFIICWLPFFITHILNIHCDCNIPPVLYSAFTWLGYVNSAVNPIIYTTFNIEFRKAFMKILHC
# [6] = Selectivity expressed as a ratio of affinity against Alpha 1A-Adrenoceptor to that of 5-HT1A receptor
# [7] = Selectivity expressed as a ratio of affinity against Alpha 1b-Adrenoceptor to that of 5-HT1A receptor
# [8] = Selectivity expressed as a ratio of affinity against Alpha 1d-Adrenoceptor to that of 5-HT1A receptor
# [9] = target: T5, 5-hydroxytryptamine receptor 1A (Homo sapiens, UniProt P08908); assay: Binding affinity on human cloned 5-hydroxytryptamine 1A receptor transfected in human cell lines (He La); assay type: cell-based, Cell line
# T5 sequence (P08908 whole entry): T1 sequence (whole entry)
# Method in brief: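 HeLa cells stably expressing human 5-HT1A (genomic clone G-21), grown in DMEM with 10% FCS. […] Nonspecific binding with 10 µM 5-HT. Filtration through PEI-pretreated filters.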
Structure (SMILES),Emax [1],pD2 [2],Ki [3],Ki [4],Ki [5],Ki (D(2) dopamine receptor),Selectivity [6],Selectivity [7],Selectivity [8],Ki [9]
COc1cccc2c(CCCN3CCN(c4ccccn4)CC3)cccc12,86.3%,7.87,0.38 nM,1.62 nM,12.6 nM,450 nM,0.5,1,4,–
COc1cccc2c1CCCC2CCCN1CCN(c2ccccn2)CC1 (centres undefined),98.2%,10.2,0.48 nM,0.33 nM,5.95 nM,117 nM,4,98,74,0.08 nM
COc1cccc2c1CCCC2CCCNCCOc1ccccn1 (centres undefined),86.8%,10.2,0.54 nM,0.55 nM,12.7 nM,> 850 nM,2,115,55,–
COc1cccc2c(CCCNCCOc3ccccn3)cccc12,48%,8.2,0.19 nM,14.6 nM,83.2 nM,378 nM,17,314,97,–

# Next, values leading:
Emax [1],pD2 [2],Ki [3],Ki [4],Ki [5],Ki (D(2) dopamine receptor),Selectivity [6],Selectivity [7],Selectivity [8],Ki [9],Structure (SMILES)
–,–,17 nM,201 nM,142 nM,586 nM,–,–,–,–,COc1cccc(C2CCC(NCCOc3ccccn3)CC2)c1 (stereo in doubt)
–,–,0.02 nM,4.98 nM,4.49 nM,60 nM,–,–,–,–,COc1cccc(C2CCC(N3CCN(c4ccccc4OC)CC3)CC2)c1 (stereo in doubt; trans)
–,–,0.028 nM,33 nM,118 nM,2190 nM,–,–,–,–,COc1cccc(C2CCC(N3CCN(c4ccccn4)CC3)CC2)c1 (trans isomer)
